Data taken from ChEMBL document CHEMBL2380281, “Synthesis of proline analogues as potent and selective cathepsin S inhibitors” (Bioorg Med Chem Lett, 2013).
Each block holds one compound with its values, some of them ahead of it. Activity calls are given as the source filed them. The rule behind the calls is not given here.

Key:
[1] = target: T1, Cathepsin S (Homo sapiens, UniProt P25774); assay: Inhibition of human cathepsin-S
Target sequence in this assay (P25774 whole entry): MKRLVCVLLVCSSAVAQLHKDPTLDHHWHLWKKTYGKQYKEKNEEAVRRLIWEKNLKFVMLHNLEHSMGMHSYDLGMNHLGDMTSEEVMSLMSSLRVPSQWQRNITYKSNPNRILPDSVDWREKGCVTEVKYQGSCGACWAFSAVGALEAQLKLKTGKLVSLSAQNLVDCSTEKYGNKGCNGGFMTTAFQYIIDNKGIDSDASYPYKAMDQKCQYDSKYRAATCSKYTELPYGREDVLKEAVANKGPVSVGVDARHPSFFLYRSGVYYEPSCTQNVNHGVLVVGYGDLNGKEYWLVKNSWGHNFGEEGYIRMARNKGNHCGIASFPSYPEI

[2] = system: Mus musculus; assay: Antiarthritic activity in DBA1/J mouse assessed as decrease in collagen-induced arthritis score and degree of paw swelling at 30 mg/kg, po qd for 14 days; assay type: functional, organism-based; set-up: dose 30 mg/kg
Method in brief: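 Male DBA1/J mice (8 weeks, n = 7/group) immunized intradermally at tail base with bovine type II collagen in complete Freund's adjuvant, boosted 3 weeks later with collagen in incomplete Freund's adjuvant. Oral dosing once daily at 30 mg/kg in 10% hydroxypropyl-β-cyclodextrin/water, or vehicle, for 14 days. Arthritis score and paw swelling graded per paw every 2–3 days for 2 weeks from day 10 post-boost.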

[3] = Oral bioavailability in beagle dog at 10 mg/kg; assay type: ADME, organism-based, Canis lupus familiaris; conditions: in vivo
Method in brief: (§1)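 Male beagle dogs aged 14 months dosed once, 10 mg/kg orally or 1 mg/kg intravenously, n = 3 per route; pharmacokinetic parameters calculated.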

[4] = Cmax in beagle dog at 1 mg/kg, iv and 10 mg/kg, po; assay type: ADME, organism-based, Canis lupus familiaris; conditions: in vivo; method in brief: as §1
[5] = Half life in beagle dog at 1 mg/kg, iv and 10 mg/kg, po; assay type: ADME, organism-based, Canis lupus familiaris; conditions: in vivo; method in brief: as §1
[6] = AUC (0 to 24 hrs) in beagle dog at 1 mg/kg, iv and 10 mg/kg, po; assay type: ADME, organism-based, Canis lupus familiaris; conditions: plasma; method in brief: as §1
[7] = Oral bioavailability in Sprague-Dawley rat at 10 mg/kg; assay type: ADME, organism-based; conditions: in vivo
Method in brief: (§2)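 Male Sprague–Dawley rats, 7 weeks of age, received one oral dose of 10 mg/kg or one intravenous dose of 5 mg/kg (n = 3 each); pharmacokinetic parameters determined.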

[8] = Half life in Sprague-Dawley rat at 5 mg/kg, iv and 10 mg/kg, po; assay type: ADME, organism-based; conditions: in vivo; method in brief: as §2
[9] = Cmax in Sprague-Dawley rat at 5 mg/kg, iv and 10 mg/kg, po; assay type: ADME, organism-based; conditions: in vivo; method in brief: as §2
[10] = AUC (0 to 24 hrs) in Sprague-Dawley rat at 5 mg/kg, iv and 10 mg/kg, po; assay type: ADME, organism-based; conditions: plasma; method in brief: as §2
[11] = Oral bioavailability in ICR mouse at 10 mg/kg; assay type: ADME, organism-based; conditions: in vivo
Method in brief: (§3)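 Single dose given orally (10 mg/kg) or intravenously (5 mg/kg) to male ICR mice, 7 weeks old, n = 3 per route; pharmacokinetic parameters derived from these dosings.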

[12] = Half life in ICR mouse at 5 mg/kg, iv and 10 mg/kg, po; assay type: ADME, organism-based; conditions: in vivo; method in brief: as §3
[13] = Cmax in ICR mouse at 5 mg/kg, iv and 10 mg/kg, po; assay type: ADME, organism-based; conditions: in vivo; method in brief: as §3
[14] = AUC (0 to 24 hrs) in ICR mouse at 5 mg/kg, iv and 10 mg/kg, po; assay type: ADME, organism-based; conditions: plasma; method in brief: as §3
[15] = target: Cytochrome P450 2D6 (Homo sapiens, UniProt P10635); assay: Inhibition of CYP2D6 (unknown origin) by fluorescence detection method; assay type: ADME
Cytochrome P450 2D6, sequence (P10635 whole entry): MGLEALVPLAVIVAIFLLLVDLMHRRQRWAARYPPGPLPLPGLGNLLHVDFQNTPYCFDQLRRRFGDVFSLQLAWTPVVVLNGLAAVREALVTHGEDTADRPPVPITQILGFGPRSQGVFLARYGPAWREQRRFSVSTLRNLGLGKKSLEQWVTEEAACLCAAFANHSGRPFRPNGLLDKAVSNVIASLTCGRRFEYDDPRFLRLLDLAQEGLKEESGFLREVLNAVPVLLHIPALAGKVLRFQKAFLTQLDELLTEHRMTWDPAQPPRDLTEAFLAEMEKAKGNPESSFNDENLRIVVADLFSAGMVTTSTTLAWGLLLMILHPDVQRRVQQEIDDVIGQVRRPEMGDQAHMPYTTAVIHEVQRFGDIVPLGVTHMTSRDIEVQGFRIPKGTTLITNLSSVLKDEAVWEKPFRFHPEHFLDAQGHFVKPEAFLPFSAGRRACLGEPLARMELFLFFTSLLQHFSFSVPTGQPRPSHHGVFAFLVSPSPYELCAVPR

[16] = target: Cytochrome P450 2C19 (Homo sapiens, UniProt P33261); assay: Inhibition of CYP2C19 (unknown origin) by fluorescence detection method; assay type: ADME
Cytochrome P450 2C19, sequence (P33261 whole entry): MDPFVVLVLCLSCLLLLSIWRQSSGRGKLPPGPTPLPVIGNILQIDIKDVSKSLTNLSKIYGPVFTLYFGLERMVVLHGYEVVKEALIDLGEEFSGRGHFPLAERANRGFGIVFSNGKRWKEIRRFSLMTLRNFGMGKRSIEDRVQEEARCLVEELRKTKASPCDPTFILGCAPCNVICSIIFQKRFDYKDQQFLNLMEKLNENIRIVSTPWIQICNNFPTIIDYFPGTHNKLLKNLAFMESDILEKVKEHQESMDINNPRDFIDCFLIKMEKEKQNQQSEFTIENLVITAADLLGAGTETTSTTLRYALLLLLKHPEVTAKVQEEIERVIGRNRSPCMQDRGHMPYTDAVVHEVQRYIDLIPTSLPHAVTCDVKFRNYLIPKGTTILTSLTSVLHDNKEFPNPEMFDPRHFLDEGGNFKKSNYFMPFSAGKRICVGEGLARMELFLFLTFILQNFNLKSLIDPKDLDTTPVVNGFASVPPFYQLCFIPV

[17] = target: T2, Cytochrome P450 1A2 (Homo sapiens, UniProt P05177); assay: Inhibition of CYP1A2 (unknown origin) by fluorescence detection method; assay type: ADME
T2 sequence (P05177 whole entry): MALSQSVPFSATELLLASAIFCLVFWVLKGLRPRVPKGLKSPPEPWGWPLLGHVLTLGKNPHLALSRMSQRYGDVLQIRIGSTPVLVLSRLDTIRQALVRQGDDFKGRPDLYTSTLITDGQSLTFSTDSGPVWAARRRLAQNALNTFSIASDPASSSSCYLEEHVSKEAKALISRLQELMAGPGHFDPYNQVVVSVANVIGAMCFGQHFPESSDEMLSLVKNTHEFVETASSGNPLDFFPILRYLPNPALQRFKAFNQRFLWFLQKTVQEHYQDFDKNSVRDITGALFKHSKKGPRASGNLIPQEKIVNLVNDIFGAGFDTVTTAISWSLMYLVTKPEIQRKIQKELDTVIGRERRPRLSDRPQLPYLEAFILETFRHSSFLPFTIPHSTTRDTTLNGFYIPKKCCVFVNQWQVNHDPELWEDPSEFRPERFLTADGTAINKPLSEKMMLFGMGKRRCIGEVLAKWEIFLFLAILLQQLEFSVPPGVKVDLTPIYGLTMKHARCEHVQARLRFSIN

[18] = target: Cytochrome P450 2C9 (Homo sapiens, UniProt P11712); assay: Inhibition of CYP2C9 (unknown origin) by fluorescence detection method; assay type: ADME
Cytochrome P450 2C9, sequence (P11712 whole entry): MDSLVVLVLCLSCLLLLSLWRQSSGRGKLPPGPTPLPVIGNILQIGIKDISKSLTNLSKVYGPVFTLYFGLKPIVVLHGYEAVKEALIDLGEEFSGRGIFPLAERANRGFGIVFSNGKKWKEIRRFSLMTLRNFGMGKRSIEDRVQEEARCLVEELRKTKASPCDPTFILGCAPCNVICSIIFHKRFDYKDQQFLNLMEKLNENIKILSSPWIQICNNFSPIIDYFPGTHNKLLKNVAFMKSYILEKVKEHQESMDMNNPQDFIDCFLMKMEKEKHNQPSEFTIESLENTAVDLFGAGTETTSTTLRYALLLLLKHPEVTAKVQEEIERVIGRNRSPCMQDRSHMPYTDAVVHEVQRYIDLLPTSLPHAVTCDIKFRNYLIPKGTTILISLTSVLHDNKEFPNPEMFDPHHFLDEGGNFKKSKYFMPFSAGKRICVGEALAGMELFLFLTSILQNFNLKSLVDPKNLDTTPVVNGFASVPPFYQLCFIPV

[19] = target: Cytochrome P450 3A4 (Homo sapiens, UniProt P08684); assay: Inhibition of CYP3A4 (unknown origin) by fluorescence detection method; assay type: ADME
Cytochrome P450 3A4, sequence (P08684 whole entry): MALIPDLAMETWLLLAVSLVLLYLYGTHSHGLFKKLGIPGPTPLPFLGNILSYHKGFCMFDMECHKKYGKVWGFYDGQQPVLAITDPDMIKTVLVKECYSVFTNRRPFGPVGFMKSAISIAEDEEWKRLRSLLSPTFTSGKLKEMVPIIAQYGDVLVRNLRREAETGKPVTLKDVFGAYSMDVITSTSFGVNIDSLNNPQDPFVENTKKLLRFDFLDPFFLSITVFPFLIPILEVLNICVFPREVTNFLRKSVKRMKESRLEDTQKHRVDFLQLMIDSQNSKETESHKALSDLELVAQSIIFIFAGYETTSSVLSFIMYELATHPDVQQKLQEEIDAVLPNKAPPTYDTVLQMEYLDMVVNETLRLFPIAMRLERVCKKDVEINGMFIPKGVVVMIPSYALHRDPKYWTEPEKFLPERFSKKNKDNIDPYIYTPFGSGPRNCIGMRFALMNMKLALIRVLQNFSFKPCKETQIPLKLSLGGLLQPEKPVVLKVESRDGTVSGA

[20] = Metabolic stability in mouse liver microsomes assessed as compound remaining at 5 uM after 60 mins; assay type: ADME, Microsome; conditions: read-out: Stability
Method in brief: (§4)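 Compound at 5 µM incubated 60 min with mouse, rat, dog or human liver microsomes, in duplicate; result given as percentage of parent remaining.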

[21] = Metabolic stability in rat liver microsomes assessed as compound remaining at 5 uM after 60 mins; assay type: ADME, Microsome; conditions: read-out: Stability; method in brief: as §4
[22] = Metabolic stability in dog liver microsomes assessed as compound remaining at 5 uM after 60 mins; assay type: ADME, Canis lupus familiaris, Microsome; conditions: read-out: Stability; method in brief: as §4
[23] = Metabolic stability in human liver microsomes assessed as compound remaining at 5 uM after 60 mins; assay type: ADME, Microsome; conditions: read-out: Stability; method in brief: as §4
[24] = target: T1, Cathepsin S; assay: Inhibition of cathepsin-S in human Jiyoye cells assessed as conversion of invariant chain Lip10 to CLIP; assay type: cell-based
Method in brief: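 Jiyoye cells were stimulated with IFN-γ and treated with the inhibitor at 1, 10, 100 and 1000 nM, alongside untreated controls. The read-out was Lip10 accumulation.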
Target sequence in this assay (P25774 115-331 limits assumed): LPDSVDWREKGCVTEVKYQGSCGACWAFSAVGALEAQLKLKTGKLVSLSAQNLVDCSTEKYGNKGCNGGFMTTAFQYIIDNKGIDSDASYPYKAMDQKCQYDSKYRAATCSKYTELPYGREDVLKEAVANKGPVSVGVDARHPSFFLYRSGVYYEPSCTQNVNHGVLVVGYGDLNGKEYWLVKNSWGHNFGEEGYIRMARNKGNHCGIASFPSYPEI

[25] = target: T3, Cathepsin K (Homo sapiens, UniProt P43235); assay: Inhibition of human cathepsin-K
T3 sequence (P43235 whole entry): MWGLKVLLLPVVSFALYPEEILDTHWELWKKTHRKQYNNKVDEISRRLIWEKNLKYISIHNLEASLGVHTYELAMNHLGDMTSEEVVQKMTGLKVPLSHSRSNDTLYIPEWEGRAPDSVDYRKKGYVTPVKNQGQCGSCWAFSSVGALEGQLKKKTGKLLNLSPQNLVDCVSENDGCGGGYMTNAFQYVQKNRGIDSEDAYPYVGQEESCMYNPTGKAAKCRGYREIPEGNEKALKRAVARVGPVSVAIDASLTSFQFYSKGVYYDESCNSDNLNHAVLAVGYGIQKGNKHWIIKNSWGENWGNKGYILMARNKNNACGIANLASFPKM
Method in brief: (§5)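 Human cathepsin B and K activity measured with a SensoLyte 520 cathepsin activity assay kit; LHVS as pan-cathepsin positive control.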

[26] = target: Cathepsin B (Homo sapiens, UniProt P07858); assay: Inhibition of human cathepsin-B; method in brief: as §5

IC50 [1]: 3.3 nM
Structure (SMILES): CCC(NC(=O)[C@@H]1C[C@@H](S(=O)(=O)c2ccccc2)CN1C(C)=O)C(=O)c1nc2ccccc2o1 (some centres undefined)

IC50 [1]: 3.1 nM
Structure (SMILES): CCC(=O)N1C[C@H](S(=O)(=O)c2ccccc2)C[C@H]1C(=O)NC(CC)C(=O)c1nc2ccccc2o1 (some centres undefined)

bioavailability [3]: 48.6%
Cmax [4]: 3820 ng/mL
half-life [5]: 3.7 h
AUC(0-t) [6]: 5050 ng·h/mL
bioavailability [7]: 64.8%
half-life [8]: 2.1 h
Cmax [9]: 3520 ng/mL
AUC(0-t) [10]: 7250 ng·h/mL
bioavailability [11]: 28.7%
half-life [12]: 1.6 h
Cmax [13]: 1910 ng/mL
AUC(0-t) [14]: 1030 ng·h/mL
IC50 [15]: > 20000 nM
IC50 [16]: > 20000 nM
IC50 [17]: > 20000 nM
IC50 [18]: 5000 nM
IC50 [19]: 9950 nM
remaining at 1 h, 5 µM [20]: 37%
remaining at 1 h, 5 µM [21]: 37%
remaining at 1 h, 5 µM [22]: 47%
remaining at 1 h, 5 µM [23]: 70%
inhibition [24]: Active
IC50 [25]: > 10000 nM
IC50 [1]: 3.3 nM
IC50 [26]: > 10000 nM
Structure (SMILES): CC[C@H](NC(=O)[C@@H]1C[C@@H](S(=O)(=O)c2ccccc2)CN1C(C)=O)C(=O)c1nc2ccccc2o1
Activity [2]: Active

IC50 [1]: 3.5 nM
Structure (SMILES): CCC(NC(=O)[C@@H]1C[C@@H](S(=O)(=O)c2ccccc2)CN1S(C)(=O)=O)C(=O)c1nc2ccccc2o1 (some centres undefined)

IC50 [1]: 2.3 nM
Structure (SMILES): CCC(NC(=O)[C@@H]1C[C@@H](S(=O)(=O)c2ccccc2Cl)CN1C(C)=O)C(=O)c1nc2ccccc2o1 (some centres undefined)

IC50 [1]: 24.6 nM
Structure (SMILES): CC(=O)N1C[C@H](S(=O)(=O)c2ccccc2)C[C@H]1C(=O)NC(C(=O)c1nc2ccccc2o1)C(C)C (some centres undefined)

IC50 [25]: > 10000 nM
IC50 [1]: 4.1 nM
IC50 [26]: > 10000 nM
Structure (SMILES): CCC(NC(=O)[C@@H]1C[C@@H](S(=O)(=O)c2ccccc2)CN1C(=O)c1ccc(-c2ccccc2)cc1)C(=O)c1nc2ccccc2o1 (some centres undefined)

IC50 [1]: 45.4 nM
Structure (SMILES): CCC(NC(=O)[C@@H]1C[C@@H](S(=O)(=O)c2ccccc2)CN1CC(C)=O)C(=O)c1nc2ccccc2o1 (some centres undefined)

IC50 [1]: 156 nM
Structure (SMILES): CCC(NC(=O)[C@@H]1C[C@@H](S(=O)(=O)c2ccccc2)CN1)C(=O)c1nc2ccccc2o1 (some centres undefined)

IC50 [1]: > 100 nM
Structure (SMILES): CC(=O)N1C[C@H](S(=O)(=O)c2ccccc2)C[C@H]1C(=O)NC(Cc1ccccc1)C(=O)c1nc2ccccc2o1 (some centres undefined)

IC50 [1]: 2.7 nM
Structure (SMILES): CCC(NC(=O)[C@@H]1C[C@@H](S(=O)(=O)c2ccccc2)CN1C(=O)C(F)(F)F)C(=O)c1nc2ccccc2o1 (some centres undefined)

IC50 [1]: 20.7 nM
Structure (SMILES): CCC(NC(=O)[C@@H]1C[C@@H](Sc2ccccc2)CN1C(C)=O)C(=O)c1nc2ccccc2o1 (some centres undefined)

IC50 [1]: 2.4 nM
Structure (SMILES): CCC(NC(=O)[C@@H]1C[C@@H](S(=O)(=O)c2ccccc2)CN1C(=O)C(C)C)C(=O)c1nc2ccccc2o1 (some centres undefined)

IC50 [1]: 3.7 nM
Structure (SMILES): CCC(NC(=O)[C@@H]1C[C@@H](S(=O)(=O)c2ccccc2)CN1C(=O)N1CCCC1)C(=O)c1nc2ccccc2o1 (some centres undefined)

IC50 [25]: > 10000 nM
IC50 [1]: 3 nM
IC50 [26]: > 10000 nM
Structure (SMILES): CCC(NC(=O)[C@@H]1C[C@@H](S(=O)(=O)c2ccccc2)CN1C(=O)c1ccccc1)C(=O)c1nc2ccccc2o1 (some centres undefined)
